Read-outs that look alike come from different tables or passages of the source.
How the values were obtained:
[1] = MHV370 blood exposure during food dosing of NZB/W F1 mice; type: in vivo, mouse
Method in brief: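 NZB/W F1 mice were fed diet containing test compound at 0.01% or 0.1%, with fresh food every two weeks. Daily food intake per mouse was calculated per cage. Whole-blood drug concentrations were measured by LC-MS/MS.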

[2] = test system: PMA-mediated ROS secretion from neutrophils; assay: Human neutrophil ROS production, PMA stimulation; type: cell-based
Method in brief: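 Cells were pre-treated 30 min with increasing concentrations of test compound or 0.1% v/v DMSO. They were then stimulated 30 min at 37°C, 5% CO2 with TL8-506 or PMA (50 ng/mL). ROS was detected with 2 μM dihydrorhodamine for 15 min at 37°C and read by flow cytometry. Signals were normalized to vehicle; viability was checked by CellTiter-Glo.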

TLR4 = TLR4 (Homo sapiens, UniProt O00206); assay: Human whole blood assay, LPS-TNF; type: cell-based
Method in brief: (§1)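 Fresh human blood or 129/Sv mouse blood was taken into citrate and diluted 1:1 with RPMI1640. It was pre-incubated 30 min at 37°C, 5% CO2 with increasing concentrations of test compound or 0.25% v/v DMSO (final). Blood was then stimulated with TLR agonists at doses from earlier work, or with R848 (3 μM), and cytokines were quantified. Viability was checked by ATPlite luminescence.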

TLR7 [3] = biological target: T1, TLR7 (Mus musculus, UniProt P58681); assay: Ex vivo PD marker CD69 on B cells vs MHV370 blood exposure in NZB/W F1 mice
T1 sequence (P58681 27-1050): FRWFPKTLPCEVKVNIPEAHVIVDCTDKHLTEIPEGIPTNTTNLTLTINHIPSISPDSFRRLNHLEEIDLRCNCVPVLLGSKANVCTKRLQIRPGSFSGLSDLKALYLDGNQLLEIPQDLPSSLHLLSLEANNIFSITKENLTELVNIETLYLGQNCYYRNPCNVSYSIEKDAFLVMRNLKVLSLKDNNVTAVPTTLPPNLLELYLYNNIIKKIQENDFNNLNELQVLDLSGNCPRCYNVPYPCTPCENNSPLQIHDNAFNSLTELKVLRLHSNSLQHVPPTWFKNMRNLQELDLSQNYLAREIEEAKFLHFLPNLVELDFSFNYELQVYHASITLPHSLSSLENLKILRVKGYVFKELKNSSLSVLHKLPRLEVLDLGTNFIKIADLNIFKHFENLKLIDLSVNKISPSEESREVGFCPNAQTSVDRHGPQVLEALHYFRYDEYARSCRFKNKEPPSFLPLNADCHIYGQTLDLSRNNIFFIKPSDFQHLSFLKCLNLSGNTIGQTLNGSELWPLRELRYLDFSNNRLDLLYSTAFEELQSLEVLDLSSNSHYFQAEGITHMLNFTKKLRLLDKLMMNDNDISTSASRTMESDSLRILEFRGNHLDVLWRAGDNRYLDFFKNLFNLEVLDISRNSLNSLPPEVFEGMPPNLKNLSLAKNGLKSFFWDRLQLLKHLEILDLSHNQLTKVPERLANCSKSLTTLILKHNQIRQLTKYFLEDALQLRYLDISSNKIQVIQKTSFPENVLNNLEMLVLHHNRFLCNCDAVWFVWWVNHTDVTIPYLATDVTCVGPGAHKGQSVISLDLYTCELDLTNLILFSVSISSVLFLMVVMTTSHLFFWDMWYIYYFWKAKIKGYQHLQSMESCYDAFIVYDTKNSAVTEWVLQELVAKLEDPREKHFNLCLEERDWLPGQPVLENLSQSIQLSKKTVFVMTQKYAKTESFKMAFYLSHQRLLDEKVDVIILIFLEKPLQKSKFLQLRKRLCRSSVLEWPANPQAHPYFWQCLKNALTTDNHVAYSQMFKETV
Method in brief: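 NZB/W F1 mice were dosed with test compound in food. Anticoagulated whole blood was diluted 1:1 in RPMI1640 and stimulated with 0.07 μg/mL R848 or medium at 37°C, 5% CO2. CD69 MFI on CD19+ B cells was read by flow cytometry. Drug concentration in whole blood was measured by LC-MS/MS.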

mouse blood = assay: Cell viability in mouse blood; type: cell-based; conditions: up to 10 μM
Method in brief: as §1

TLR7/8 = assay: Human PBMC cytokine release, TLR7/8 agonists ssRNA or R848; type: cell-based; conditions: human PBMCs, IL-6 as readout
TLR7 [4] = biological target: T2, TLR7 (Homo sapiens, UniProt Q9NYK1); assay: Ramos Blue NF-κB/AP-1 reporter B cell line, TLR7 stimulation; type: cell-based; conditions: Ramos cells, mean ± SD
T2 sequence (Q9NYK1 27-1049): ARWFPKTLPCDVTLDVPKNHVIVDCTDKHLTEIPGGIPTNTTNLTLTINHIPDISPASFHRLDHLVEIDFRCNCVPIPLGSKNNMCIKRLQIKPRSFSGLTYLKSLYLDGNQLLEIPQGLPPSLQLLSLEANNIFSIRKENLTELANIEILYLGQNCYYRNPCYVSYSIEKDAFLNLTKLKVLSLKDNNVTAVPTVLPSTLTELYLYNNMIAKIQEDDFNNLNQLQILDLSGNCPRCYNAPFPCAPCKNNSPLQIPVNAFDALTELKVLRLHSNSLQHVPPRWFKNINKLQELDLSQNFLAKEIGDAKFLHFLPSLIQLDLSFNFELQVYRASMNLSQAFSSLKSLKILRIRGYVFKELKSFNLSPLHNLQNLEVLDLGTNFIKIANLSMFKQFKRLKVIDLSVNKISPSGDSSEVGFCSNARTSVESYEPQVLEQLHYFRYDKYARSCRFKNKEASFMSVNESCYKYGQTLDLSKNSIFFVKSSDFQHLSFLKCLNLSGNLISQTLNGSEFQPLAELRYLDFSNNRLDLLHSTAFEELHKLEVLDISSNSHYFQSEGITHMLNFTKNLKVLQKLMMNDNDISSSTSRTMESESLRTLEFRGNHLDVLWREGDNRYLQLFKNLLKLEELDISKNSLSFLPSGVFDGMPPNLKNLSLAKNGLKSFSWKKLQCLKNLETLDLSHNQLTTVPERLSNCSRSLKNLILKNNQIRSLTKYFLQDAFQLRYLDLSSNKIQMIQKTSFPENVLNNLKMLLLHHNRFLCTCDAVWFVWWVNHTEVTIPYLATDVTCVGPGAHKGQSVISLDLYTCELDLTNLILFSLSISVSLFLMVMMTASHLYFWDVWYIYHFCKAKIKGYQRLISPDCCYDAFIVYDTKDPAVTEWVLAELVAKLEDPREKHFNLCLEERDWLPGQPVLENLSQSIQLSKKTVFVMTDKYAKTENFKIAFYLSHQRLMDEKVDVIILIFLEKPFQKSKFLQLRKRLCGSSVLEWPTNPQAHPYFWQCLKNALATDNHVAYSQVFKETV
Method in brief: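 Ramos Blue B reporter cells were pre-treated 30 min at 37°C, 5% CO2 with increasing concentrations of test compound or 0.25% v/v DMSO. They were then stimulated with the respective agonist, and reporter activity was read.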

Sequence of TLR4 (O00206 24-839): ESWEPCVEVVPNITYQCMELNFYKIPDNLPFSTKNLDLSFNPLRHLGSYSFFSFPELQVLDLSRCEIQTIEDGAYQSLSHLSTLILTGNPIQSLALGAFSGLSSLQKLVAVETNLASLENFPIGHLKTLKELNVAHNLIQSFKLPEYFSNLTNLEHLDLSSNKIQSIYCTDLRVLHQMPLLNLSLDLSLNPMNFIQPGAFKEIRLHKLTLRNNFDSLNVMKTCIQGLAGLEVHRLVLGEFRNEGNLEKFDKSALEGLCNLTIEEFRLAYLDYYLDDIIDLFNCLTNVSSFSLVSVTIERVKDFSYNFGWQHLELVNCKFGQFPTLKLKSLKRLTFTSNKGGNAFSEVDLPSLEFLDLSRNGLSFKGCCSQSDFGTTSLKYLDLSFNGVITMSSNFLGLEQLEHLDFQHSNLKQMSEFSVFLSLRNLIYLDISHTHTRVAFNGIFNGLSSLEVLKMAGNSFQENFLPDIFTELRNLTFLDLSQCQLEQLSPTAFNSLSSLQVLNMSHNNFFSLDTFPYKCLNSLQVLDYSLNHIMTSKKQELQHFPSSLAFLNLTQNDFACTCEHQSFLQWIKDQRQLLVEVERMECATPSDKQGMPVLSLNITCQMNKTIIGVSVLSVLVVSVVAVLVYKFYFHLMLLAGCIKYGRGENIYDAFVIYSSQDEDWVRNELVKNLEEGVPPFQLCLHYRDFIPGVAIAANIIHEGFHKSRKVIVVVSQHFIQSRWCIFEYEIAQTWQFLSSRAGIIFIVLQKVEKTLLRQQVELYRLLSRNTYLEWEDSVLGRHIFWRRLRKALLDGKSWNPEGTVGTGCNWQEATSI
Sequence of TLR4 (Q9Y6Y9 19-160 partner): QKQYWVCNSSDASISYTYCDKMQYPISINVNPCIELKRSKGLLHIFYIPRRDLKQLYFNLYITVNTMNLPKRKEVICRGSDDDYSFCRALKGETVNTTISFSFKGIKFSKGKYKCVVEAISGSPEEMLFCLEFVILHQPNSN

Cc1cc(N2CCc3c(c(C)nn3CC34CCC(NC(=O)[C@@H]5COCCN5)(CC3)CC4)C2)c2cnn(C)c2n1 [MHV370, (S)-N-(4-((5-(1,6-dimethyl-1H-pyrazolo[3,4-b]pyridin-4-yl)-3-methyl-4,5,6,7-tetrahydro-1H-pyrazolo[4,3-c]pyridin-1-yl)methyl)bicyclo[2.2.2]octan-1-yl)morpholine-3-carboxamide]
exposure level in blood ([1]; 0.01% MHV370 in food): 55 nM
exposure level in blood ([1]; 0.1% MHV370 in food): 1424 nM
block of ROS production, PMA stimulation [2]: but not with phorbol myristate acetate
activity following TLR4 activation (TLR4): inactive
IC50 (TLR7 [3]): 35 nM
effect on cell viability (mouse blood): did not show
mode of antagonism (Schild analysis) (TLR7/8): competitive and reversible antagonist
IC50 (TLR7 [4]; IC50, CL307-driven reporter gene activity, CL307): 15 ± 10 nM
IC50 (TLR7 [4]; read-out: IC50, R848-driven reporter gene activity, R848): 7 ± 0.1 nM

From paper PMC10213863 (Cell Reports Medicine, 2023)
